Measured values as given in ChEMBL document CHEMBL1123901, “Inhibition of delayed hypersensitivity reactions by cinnamyl 1-thioglycosides” (J Med Chem, 1987).

Experiments:
Assay type in all cases: functional
Mus musculus [1] = experiment: Compound was administered orally to mice before increase in foot-pad thickness at a dose of 2.5 mg/kg; settings: route oral
Method in brief: (§1)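 DTH in A/J female mice (20-23 g): cyclophosphamide 200 mg/kg sc, then iv sensitization with 10^8 washed SRBC 3 days later. On day 6 after sensitization, one hind footpad challenged with 10^8 SRBC in 20 μL, the other given saline. Dosing ip or po to overnight-fasted mice 20 min before challenge. Swelling read at 24 and 48 h as antigen minus saline footpad (mm × 10), by constant-pressure caliper.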

Mus musculus [2] = experiment: Percent reduction in mice after oral administration 2.5 mg/kg; method in brief: as §1
Cavia porcellus [3] = species on record: Cavia porcellus; experiment: Effect on guinea pig T cell proliferation was ested by measuring the incorporation of (+/)-[3H]thymidine uptake at the concentration of 100 uM
Method in brief: (§2)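 Strain 2 female guinea pigs were immunized with 100 μg OVA in CFA split over the footpads. At day 14 they received mineral oil ip, and the exudate was collected 4 days later. T cells were enriched on nylon wool. 2×10^5 cells per well were cultured with 10% irradiated (2100 rads) exudate cells, OVA (10 μg/mL) and compound, for 72 h at 37 °C in 5% CO2. [3H]thymidine (1 μCi) was added 18-24 h before harvest. Triplicate wells; mean Δcpm ± SD.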

Cavia porcellus [4] = species on record: Cavia porcellus; experiment: Effect on guinea pig T cell proliferation was tested by measuring the incorporation of [3H]-thymidine uptake at the concentration of 0 uM; method in brief: as §2
Cavia porcellus [5] = species on record: Cavia porcellus; experiment: Inhibitory activity against [3H]thymidine uptake by cinnamyl 1-thioglycosides in guinea pig T cell proliferation; settings: Cavia porcellus, T-cell, 72 h; method in brief: as §2
Cavia porcellus [6] = species on record: Cavia porcellus; experiment: Effect on guinea pig T cell proliferation was tested by measuring the incorporation of [3H]thymidine uptake at the concentration of 10 uM; method in brief: as §2
Cavia porcellus [7] = species on record: Cavia porcellus; experiment: Effect on guinea pig T cell proliferation was tested by measuring the incorporation of [3H]thymidine uptake at the concentration of 1000 uM; method in brief: as §2
Cavia porcellus [8] = species on record: Cavia porcellus; experiment: Effect on guinea pig T cell proliferation was tested by measuring the incorporation of [3H]thymidine uptake at the concentration of 500 uM; method in brief: as §2
Cavia porcellus [9] = species on record: Cavia porcellus; experiment: Effect on guinea pig T cell proliferation was tested by measuring the incorporation of [3H]thymidine uptake at the concentration of 750 uM; method in brief: as §2
Cavia porcellus [10] = species on record: Cavia porcellus; experiment: Effect on guinea pig T cell proliferation was tested by measuring the incorporation of [3H]thymidine uptake at the concentration of 250 uM; method in brief: as §2

Compound `C[C@@H]1C[C@H]2[C@@H]3CCC4=CC(=O)C=C[C@]4(C)[C@@]3(F)[C@@H](O)C[C@]2(C)[C@@]1(O)C(=O)CO` [DEXAMETHASONE] has an Activity (Mus musculus [1]) of 0.3 mm x10 and a Reduction (Mus musculus [2]) of 68%.
For `[N-]=[N+]=NCC1OC(SC/C=C/c2ccccc2)C(O)C(O)C1O` (stereo not given), the Activity (Cavia porcellus [3]) was 21.1 Δcpm x10e-3, the Activity (Cavia porcellus [4]) was 33.5 Δcpm x10e-3 and the IC50 (Cavia porcellus [5]) was 240 µM. For the same compound, the Activity (Cavia porcellus [6]) was 21 Δcpm x10e-3, the Activity (Cavia porcellus [7]) was 0.06 Δcpm x10e-3 and the Activity (Cavia porcellus [8]) was 2.26 Δcpm x10e-3. The Activity (Cavia porcellus [9]) was 0 Δcpm x 10^-3 and the Activity (Cavia porcellus [10]) was 14.3 Δcpm x10e-3.
